Data reported in publication PMC3042207 (British Journal of Pharmacology, 2011).
Several values for one entry are separate records, joined by “and”; a condition that tells them apart may be missing. Identical values can stand only once.

How the values were obtained:
[1] = mouse model; ref Maurer et al., 2007; cited from earlier work
[2] = Glucuronidation of 4-HPR by human liver microsomes; assay type: in vitro ADME; details: human, human liver microsomes, pH 7.5
Summary of the method: (§1)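 Intestinal or liver microsomes at 1 mg·mL−1 are incubated with 0–2000 µM substrate (13 levels) for 3 h at 37°C. The buffer is 50 mM Tris-HCl, pH 7.5, with alamethicin 25 µg·mL−1, 8 mM MgCl2, 2 mM UDP-glucuronic acid and 0.25% methanol. Reactions are started with enzyme and stopped with ice-cold acetonitrile. The glucuronide is quantified by C18 HPLC, with identity confirmed by β-glucuronidase. Vmax is in peak area units·min−1; mean ± SD of three independent experiments.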

[3] = test system: human liver microsomes (HLM); assay: Glucuronidation of 4-HPR by human liver microsomes; assay type: in vitro ADME; details: HLM, 1 mg·mL^−1; 4-HPR 0-2000 µM, 3 h
Summary of the method: as §1

individual human CYPs = assay type: in vitro ADME; details: CYPs 3A4, 3A5 and 2C8 supersomes
Summary of the method: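 Reactions are stopped with acetonitrile and the 4′-hydroxy metabolite is measured by HPLC. With no authentic standard, Vmax is given in peak area units·min−1. Values are mean ± SD of at least three experiments.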

[4] = test system: human liver microsomes (HLM); assay: Oxidative metabolism of 4-HPR by human liver microsomes; assay type: in vitro ADME; details: 4-HPR 0-20 µM, 3 h, HPLC, mean ± SD, n≥3
Summary of the method: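 Termination is with ice-cold acetonitrile, then centrifugation at 10 000× g. The 4′-hydroxy and 4′-oxo metabolites are resolved by reversed-phase HPLC with photodiode-array detection. Vmax is derived from formation rates; mean ± SD, n ≥ 3.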

[5] = Glucuronidation of 4-HPR by human intestinal microsomes; assay type: in vitro ADME; details: human, human intestinal microsomes, pH 7.5
Summary of the method: as §1

[6] = test system: human intestinal microsomes (HIM); assay: as above; assay type: in vitro ADME; details: HIM, 1 mg·mL^−1; 4-HPR 0-2000 µM, 3 h
Summary of the method: as §1

[7] = test system: human liver microsomes (HLM); assay: Formation of 4-MPR from 4-HPR by HLM with SAM; assay type: in vitro ADME; details: HLM 0.5 mg·mL^−1, 0–100 µM 4-HPR, 0.2 mM SAM, 3 h
UGT 1A1 = target: T1, UGT 1A1 (Homo sapiens, UniProt P22309); assay: Glucuronidation of 4-HPR by UGT 1A1 supersomes; assay type: in vitro ADME; details: UGT 1A1, 1 mg·mL^−1; 4-HPR 0-2000 µM, 3 h
T1 sequence (P22309 26-533): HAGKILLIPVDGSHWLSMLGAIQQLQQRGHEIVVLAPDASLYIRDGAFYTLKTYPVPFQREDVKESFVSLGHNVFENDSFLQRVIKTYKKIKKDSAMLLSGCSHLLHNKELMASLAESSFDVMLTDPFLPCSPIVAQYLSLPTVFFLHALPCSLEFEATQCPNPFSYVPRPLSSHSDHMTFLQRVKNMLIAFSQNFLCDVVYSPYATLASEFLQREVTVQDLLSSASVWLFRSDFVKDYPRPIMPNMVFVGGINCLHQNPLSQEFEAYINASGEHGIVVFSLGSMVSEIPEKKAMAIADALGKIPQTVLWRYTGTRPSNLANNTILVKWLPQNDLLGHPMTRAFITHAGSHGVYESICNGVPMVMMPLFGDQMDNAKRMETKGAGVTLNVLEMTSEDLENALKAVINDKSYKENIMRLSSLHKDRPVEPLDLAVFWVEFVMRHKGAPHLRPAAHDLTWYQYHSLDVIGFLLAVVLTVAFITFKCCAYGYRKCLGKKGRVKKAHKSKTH

UGT 1A6 = target: T2, UGT 1A6 (Homo sapiens, UniProt P19224); assay: Glucuronidation of 4-HPR by UGT 1A6 supersomes; assay type: in vitro ADME; details: UGT 1A6, 1 mg·mL^−1; 4-HPR 0-2000 µM, 3 h
T2 sequence (P19224 27-532): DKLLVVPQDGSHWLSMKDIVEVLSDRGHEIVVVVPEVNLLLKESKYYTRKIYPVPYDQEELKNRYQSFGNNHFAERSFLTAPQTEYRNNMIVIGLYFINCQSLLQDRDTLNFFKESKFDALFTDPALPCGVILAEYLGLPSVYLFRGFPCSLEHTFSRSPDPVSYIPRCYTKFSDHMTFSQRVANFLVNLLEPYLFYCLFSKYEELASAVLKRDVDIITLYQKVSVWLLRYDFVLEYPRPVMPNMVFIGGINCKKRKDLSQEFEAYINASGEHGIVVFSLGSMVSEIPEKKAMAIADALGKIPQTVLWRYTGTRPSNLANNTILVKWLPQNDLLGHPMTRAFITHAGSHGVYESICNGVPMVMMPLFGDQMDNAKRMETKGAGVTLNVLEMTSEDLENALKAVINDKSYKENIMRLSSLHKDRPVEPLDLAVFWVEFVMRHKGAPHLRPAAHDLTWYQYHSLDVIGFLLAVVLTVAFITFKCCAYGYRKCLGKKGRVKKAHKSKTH

UGT 1A3 = target: T3, UGT 1A3 (Homo sapiens, UniProt P35503); assay: Glucuronidation of 4-HPR by UGT 1A3 supersomes; assay type: in vitro ADME; details: UGT 1A3, 1 mg·mL^−1; 4-HPR 0-2000 µM, 3 h
T3 sequence (P35503 29-534): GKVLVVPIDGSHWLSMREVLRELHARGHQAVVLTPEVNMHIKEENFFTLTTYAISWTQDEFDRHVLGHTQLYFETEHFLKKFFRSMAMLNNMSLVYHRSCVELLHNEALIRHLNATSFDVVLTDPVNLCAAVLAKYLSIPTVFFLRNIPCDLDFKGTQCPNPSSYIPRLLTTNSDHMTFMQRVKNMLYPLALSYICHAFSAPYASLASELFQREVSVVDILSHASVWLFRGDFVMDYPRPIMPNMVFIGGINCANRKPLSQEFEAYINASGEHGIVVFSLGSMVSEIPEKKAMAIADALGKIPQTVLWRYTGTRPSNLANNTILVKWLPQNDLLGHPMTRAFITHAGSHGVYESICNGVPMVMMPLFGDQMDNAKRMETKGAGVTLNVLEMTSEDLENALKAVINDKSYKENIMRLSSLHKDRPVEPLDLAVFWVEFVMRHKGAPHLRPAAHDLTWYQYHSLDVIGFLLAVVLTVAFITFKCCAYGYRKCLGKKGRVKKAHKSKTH

Km at 3 h [2]: 540 ± 69 µM | Km at 3 h [5]: 1210 ± 202 µM | Km ([7]; read-out: Km, 4-MPR formation): 236 µM | Vmax, 4-HPR glucuronide formation (UGT 1A1): 577 ± 34 peak area U·min^−1 | Vmax, 4-HPR glucuronide formation (UGT 1A6): 124 ± 6 peak area U·min^−1 | Vmax, 4-HPR glucuronide formation (UGT 1A3): 317 ± 18 peak area U·min^−1
SMILES: CC1=C(/C=C/C(C)=C/C=C/C(C)=C/C(=O)Nc2ccc(O)cc2)C(C)(C)CCC1 [4-HPR, fenretinide]
increase of plasma concentrations, lipid matrix vs oil-based capsules [1]: up to seven-fold | Vmax, 4-HPR glucuronide formation [3]: 679 ± 39 peak area U·min^−1 | Vmax, 4′-OH 4-HPR production, range over supersomes expressing individual CYPs (individual human CYPs): 115–282 peak area U·min^−1 | Vmax, 4′-OH 4-HPR formation [4]: 28 peak area U·min^−1 and 28 ± 6 peak area U·min^−1 | Vmax, 4′-oxo 4-HPR formation [4]: 131 peak area U·min^−1 and 131 ± 14 peak area U·min^−1 | Vmax, 4-HPR glucuronide formation [6]: 418 ± 38 peak area U·min^−1 | Vmax, 4-MPR formation ([7]; calculated): 823 peak U·min^−1 | Vmax, 4-HPR glucuronide formation, per pmol UGT (UGT 1A1): 0.62 peak area U·min^−1·pmol^−1 UGT and 0.62 ± 0.04 peak area U·min^−1·pmol^−1 UGT | Vmax, 4-HPR glucuronide formation, per pmol UGT (UGT 1A6): 0.02 peak area U·min^−1·pmol^−1 UGT and 0.02 ± 0.001 peak area U·min^−1·pmol^−1 UGT | Vmax, 4-HPR glucuronide formation, per pmol UGT (UGT 1A3): 2.11 peak area U·min^−1·pmol^−1 UGT and 2.11 ± 0.12 peak area U·min^−1·pmol^−1 UGT
